Experimental data taken from ChEMBL document CHEMBL3593162, “Novel 9-Alkyl- and 9-Alkylidene-Substituted 1α,25-Dihydroxyvitamin D3 Analogues: Synthesis and Biological Examinations” (J Med Chem, 2015).
Each block holds one compound with its values, some of them ahead of it.

Tests used:
[1] = target: T1, Vitamin D3 receptor (Rattus norvegicus) (UniProt P13053); experiment: Potency index, ratio of 1alpha,25-(OH)2D3 Ki to compound Ki for full length recombinant rat vitamin D receptor
T1 sequence (whole entry): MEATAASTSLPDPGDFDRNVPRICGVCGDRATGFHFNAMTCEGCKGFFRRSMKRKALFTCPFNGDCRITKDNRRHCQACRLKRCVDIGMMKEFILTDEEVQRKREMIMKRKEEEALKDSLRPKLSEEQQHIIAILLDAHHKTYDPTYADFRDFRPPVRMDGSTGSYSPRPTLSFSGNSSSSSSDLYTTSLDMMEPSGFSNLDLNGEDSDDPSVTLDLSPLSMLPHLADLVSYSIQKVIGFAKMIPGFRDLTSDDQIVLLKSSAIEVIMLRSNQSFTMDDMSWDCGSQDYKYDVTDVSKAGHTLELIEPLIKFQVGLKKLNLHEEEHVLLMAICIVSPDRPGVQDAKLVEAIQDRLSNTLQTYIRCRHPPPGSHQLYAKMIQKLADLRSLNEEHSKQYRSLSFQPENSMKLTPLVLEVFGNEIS

[2] = system: HL-60; experiment: Induction of differentiation of human HL60 promyelocytes to monocytes after 4 days by nitro blue tetrazolium reduction assay; format: functional; settings: for EC50: Homo sapiens, HL-60, 96 h, read-out: ED50 (the source's name)
Summary of the method: (§1)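 HL-60 cells grown in RPMI-1640 with 10% FBS at 37 °C, 5% CO2, plated at 1.2 × 10^5 cells/plate. Dosed in duplicate 18 h after plating (final ethanol <0.2%). After 4 days, NBT reduction read by counting 200 cells for formazan deposits. ED50 is the concentration giving 50% maturation, from dose-response curves; repeated 2 to 3 times, mean reported. Ratio = ED50 of 1α,25-(OH)2D3 / ED50 of analogue.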

[3] = target: T2, Vitamin D3 receptor (Rattus norvegicus, UniProt P13053); experiment: Displacement of [3H]-1alpha25-(OH)2D3 from full length recombinant rat vitamin D receptor by scintillation counting analysis
T2 sequence (P13053 whole entry): T1 sequence (whole entry)
Summary of the method: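 [3H]-1α,25(OH)2D3 at 1 nM final plus unlabeled ligand (ethanol ≤10%), incubated overnight on ice. Bound ligand captured on hydroxylapatite, washed with Tris–EDTA/0.5% Triton X-100, scintillation counted. Ki from dose-response curves using Kd 0.2 nM; duplicates on two to three occasions.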

[4] = Potency index, ratio of 1alpha,25-(OH)2D3 ED50 to compound ED50 for induction of transcriptional activity in rat ROS 17/2.8 cells; format: functional
Summary of the method: (§2)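 ROS 17/2.8 cells stably transfected with 24-hydroxylase promoter–luciferase reporter, dosed over a range of concentrations. Harvested 16 h after dosing; luciferase read on a luminometer. ED50 is the concentration raising luciferase activity by 50%, from dose-response curves. Ratio = ED50 of 1α,25-(OH)2D3 / ED50 of analogue.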

[5] = system: HL-60; experiment: Potency index, ratio of 1alpha,25-(OH)2D3 ED50 to compound ED50 for induction of differentiation of human HL60 promyelocytes to monocytes; format: functional; summary of the method: as §1
[6] = Induction of transcriptional activity in rat ROS 17/2.8 cells after 16 hrs by 24-hydroxylase luciferase reporter gene assay; format: functional; settings: for EC50: Rattus norvegicus, 16 h, read-out: ED50 (the source's name); summary of the method: as §2
[7] = system: Rattus norvegicus; experiment: Induction of intestinal calcium transport in Sprague-Dawley rat assessed as ratio of serosal calcium to mucosal calcium level at 7020 pmol, ip administered 4 doses at 24 hrs interval measured 24 hrs post last dose by everted gut sac method (reference value: 4.3); format: functional
[8] = system: Rattus norvegicus; experiment: Induction of intestinal calcium transport in Sprague-Dawley rat assessed as ratio of serosal calcium to mucosal calcium level at 35100 pmol, ip administered 4 doses at 24 hrs interval measured 24 hrs post last dose by everted gut sac method (reference value: 4.3); format: functional
[9] = system: Rattus norvegicus; experiment: Induction of bone calcium mobilization into serum of Sprague-Dawley rat assessed as total serum calcium level at 35100 pmol, ip administered 4 doses at 24 hrs interval measured 24 hrs post last dose (reference value: 4.5 mg/dL); format: functional
Summary of the method: (§3)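 Group-housed rats on Diet 11 (0.47% Ca) + AEK oil for 1 week, then 0.02% Ca for 3 weeks, then 0.47% Ca for 1 week, then 2 weeks on 0.02% Ca. Dosing in the final week: four ip doses about 24 h apart. Blood taken from the severed neck 24 h after the last dose; serum calcium measured as the bone calcium mobilization index.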

[10] = system: Rattus norvegicus; experiment: Induction of bone calcium mobilization into serum of Sprague-Dawley rat assessed as total serum calcium level at 7020 pmol, ip administered 4 doses at 24 hrs interval measured 24 hrs post last dose (reference value: 4.5 mg/dL); format: functional; summary of the method: as §3
[11] = system: Rattus norvegicus; experiment: Induction of bone calcium mobilization into serum of Sprague-Dawley rat assessed as total serum calcium level at 105300 pmol, ip administered 4 doses at 24 hrs interval measured 24 hrs post last dose (reference value: 4.5 mg/dL); format: functional; summary of the method: as §3
[12] = system: Rattus norvegicus; experiment: Induction of intestinal calcium transport in Sprague-Dawley rat assessed as ratio of serosal calcium to mucosal calcium level at 105300 pmol, ip administered 4 doses at 24 hrs interval measured 24 hrs post last dose by everted gut sac method (reference value: 4.3); format: functional
[13] = system: Rattus norvegicus; experiment: Induction of bone calcium mobilization into serum of Sprague-Dawley rat assessed as serum calcium level at 780 pmol, ip administered 4 doses at 24 hrs interval measured 24 hrs post last dose (reference value: 4.9 mg/dL); format: functional; summary of the method: as §3
[14] = system: Rattus norvegicus; experiment: Induction of intestinal calcium transport in Sprague-Dawley rat assessed as ratio of serosal calcium to mucosal calcium level at 780 pmol, ip administered 4 doses at 24 hrs interval measured 24 hrs post last dose by everted gut sac method (reference value: 4.1); format: functional
[15] = system: Rattus norvegicus; experiment: Induction of bone calcium mobilization into serum of Sprague-Dawley rat assessed as serum calcium level at 35100 pmol, ip administered 4 doses at 24 hrs interval measured 24 hrs post last dose (reference value: 4.9 mg/dL); format: functional; summary of the method: as §3
[16] = system: Rattus norvegicus; experiment: Induction of intestinal calcium transport in Sprague-Dawley rat assessed as ratio of serosal calcium to mucosal calcium level at 35100 pmol, ip administered 4 doses at 24 hrs interval measured 24 hrs post last dose by everted gut sac method (reference value: 4.1); format: functional
[17] = system: Rattus norvegicus; experiment: Induction of bone calcium mobilization into serum of Sprague-Dawley rat assessed as serum calcium level at 7020 pmol, ip administered 4 doses at 24 hrs interval measured 24 hrs post last dose (reference value: 4.9 mg/dL); format: functional; summary of the method: as §3
[18] = system: Rattus norvegicus; experiment: Induction of intestinal calcium transport in Sprague-Dawley rat assessed as ratio of serosal calcium to mucosal calcium level at 7020 pmol, ip administered 4 doses at 24 hrs interval measured 24 hrs post last dose by everted gut sac method (reference value: 4.1); format: functional
[19] = system: Rattus norvegicus; experiment: Induction of bone calcium mobilization into serum of Sprague-Dawley rat assessed as total serum calcium level at 260 pmol, ip administered 4 doses at 24 hrs interval measured 24 hrs post last dose (reference value: 4.5 mg/dL); format: functional; summary of the method: as §3
[20] = system: Rattus norvegicus; experiment: Induction of bone calcium mobilization into serum of Sprague-Dawley rat assessed as serum calcium level at 87 pmol, ip administered 4 doses at 24 hrs interval measured 24 hrs post last dose (reference value: 4.9 mg/dL); format: functional; summary of the method: as §3

SMILES: C/C=C1\CC[C@]2(C)[C@@H]([C@H](C)CCCC(C)(C)O)CC[C@H]2\C1=C\C=C1C[C@@H](O)C[C@H](O)C1
- Ratio Ki [1]: < 1e-05
- EC50 [2]: 10 µM
- Activity [11]: 4.5 mg/dL
- Ratio [7]: 6.6
- Ratio [12]: 7.3
- Ki [3]: > 10000 nM
- Ratio ED50 [4]: 0.0001
- Ratio ED50 [5]: 0.0001
- EC50 [6]: 1000 nM
- Activity [10]: 4.6 mg/dL

SMILES: C=C1/C(=C\C=C2/CCC[C@]3(C)[C@@H]([C@H](C)CCCC(C)(C)O)CC[C@@H]23)C[C@@H](O)C[C@@H]1O [CALCITRIOL]
- Activity [13]: 7.3 mg/dL
- ED50 [2]: 2 ×10⁻⁹ M
- Activity [19]: 5.6 mg/dL
- Activity [20]: 6.2 mg/dL
- ED50 [6]: 3 ×10⁻¹⁰ M

SMILES: C=C1CC[C@]2(C)[C@@H]([C@H](C)CCCC(C)(C)O)CC[C@H]2/C1=C/C=C1/C[C@@H](O)C[C@H](O)[C@@H]1C
- Ratio Ki [1]: < 1e-05
- EC50 [2]: 10 µM
- Ki [3]: > 10000 nM
- Ratio ED50 [4]: 0.003
- Ratio ED50 [5]: 0.0001
- ED50 [6]: 9 ×10⁻⁸ M

Now from value to compound, other results behind:

- Ratio Ki [1]: < 1e-05
- EC50 [2]: 10 µM
- Ki [3]: > 10000 nM
- EC50 [6]: 1000 nM
SMILES: C=C1CC[C@]2(C)[C@@H]([C@H](C)CCCC(C)(C)O)CC[C@H]2/C1=C/C=C1/C[C@@H](O)C[C@H](O)[C@H]1C
- Ratio ED50 [4]: 0.0001
- Ratio ED50 [5]: 0.0001

- Ratio Ki [1]: 0.005
- EC50 [2]: 1 µM
- Ki [3]: 20 nM
SMILES: C=C1CC[C@]2(C)[C@@H]([C@H](C)CCCC(C)(C)O)CC[C@H]2/C1=C/C=C1C[C@@H](O)C[C@H](O)C1
- Ratio [7]: 5.3
- Ratio [8]: 4.6
- Activity [9]: 4.4 mg/dL
- Ratio ED50 [4]: 0.006
- Ratio ED50 [5]: 0.002
- ED50 [6]: 5 ×10⁻⁸ M
- Activity [10]: 4.3 mg/dL

- Ratio Ki [1]: 0.5
- Ki [3]: 0.2 nM
SMILES: C[C@H](CCCC(C)(C)O)[C@H]1CC[C@H]2/C(=C/C=C3C[C@@H](O)C[C@H](O)C3)[C@@H](C)CC[C@]12C
- Activity [13]: 4.8 mg/dL
- ED50 [2]: 9 ×10⁻⁹ M
- Ratio [14]: 5
- Activity [15]: 5.4 mg/dL
- Ratio [16]: 8.8
- Ratio ED50 [4]: 1
- Ratio ED50 [5]: 0.2
- Activity [17]: 4.5 mg/dL
- ED50 [6]: 3 ×10⁻¹⁰ M
- Ratio [18]: 10.1

- Ratio Ki [1]: 0.005
- Ki [3]: 20 nM
SMILES: C=C1/C(=C\C=C2/[C@H](C)CC[C@]3(C)[C@@H]([C@H](C)CCCC(C)(C)O)CC[C@@H]23)C[C@@H](O)C[C@@H]1O
- ED50 [2]: 5 ×10⁻⁶ M
- Ratio [7]: 7.9
- Ratio [8]: 6.2
- Activity [9]: 4.6 mg/dL
- Ratio ED50 [4]: 0.006
- Ratio ED50 [5]: 0.0001
- ED50 [6]: 5 ×10⁻⁸ M
- Activity [10]: 4.3 mg/dL
